Only some compounds are listed: those with a hit (about 0.95% of all), similar ones and a draw of the others.
ABCB1 inh = blocks JC-1 efflux by human ABCB1 transporter | CCRF-Adr cells, flow cytometry | inhibition, % at 6.6 µM | 0.067% of 190,000 active; in the data active means inhibition above about 40%;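 further: 0% = vehicle and 100% = reference inhibitor; higher value means more JC-1 retained so stronger ABCB1 efflux block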
Furin inhibitor = human furin inhibition; purified furin, fluorogenic substrate cleavage; inhibition, % at 20 µM or 30 µM; 0.061% of 220,000 active; AID 463115; in the data active means inhibition above about 25%
NCF1 inh = inhibitors of human p47phox binding; p47phox/p22phox peptide binding, fluorescence polarization, 2 h; 0.53% of 220,000 active; inhibition, % at 24.7 µM; P14598; AID 1274;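 active means inhibition above about 30%, limit read from the data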;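 further: 0% = p47phox with labelled peptide and 100% = labelled peptide alone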
Target sequence (P14598 whole entry, looked up): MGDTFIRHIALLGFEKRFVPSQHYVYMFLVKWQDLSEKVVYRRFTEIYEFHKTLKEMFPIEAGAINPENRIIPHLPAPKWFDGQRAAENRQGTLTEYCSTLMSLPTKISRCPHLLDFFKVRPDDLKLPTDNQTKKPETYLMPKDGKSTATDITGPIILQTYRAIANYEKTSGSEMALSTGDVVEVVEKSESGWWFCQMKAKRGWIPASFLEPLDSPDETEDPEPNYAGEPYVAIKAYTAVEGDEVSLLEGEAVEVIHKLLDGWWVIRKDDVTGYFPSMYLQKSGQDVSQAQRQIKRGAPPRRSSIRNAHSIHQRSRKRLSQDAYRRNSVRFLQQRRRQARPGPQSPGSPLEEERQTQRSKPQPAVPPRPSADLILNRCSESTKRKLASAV
Arbovirus inh = arbovirus infection inhibition; arbovirus infection cell-based antiviral screen; inhibition, % at 10 µM; 0.37% of 200,000 active; in the data active means inhibition above about 30%
ABCG2 block = human ABCG2 inhibition, ABCB1 as counter-screen | IgMXP3 cells, JC-1 efflux, flow cytometry | inhibition, % at 6.6 µM | 0.1% of 190,000 active | AID 1325;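 active means inhibition above 80%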;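 further: 0% = DMSO and 100% = nicardipine control wells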
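material = IgMXP3 (ABCG2) plus far-red-tagged CCRF-Adr (ABCB1) cells | amount = 3 million cells/mL, equal mix of both lines | also added = JC-1 transporter substrate | dosing = one concentration, 6.6 µM final | schedule = 10 min at 25 °C | measured by = flow cytometric JC-1 green MFI at 530 nm | read-out basis = percent efflux inhibition, scaled nicardipine 100% to DMSO 0%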
HSV augment = HSV replication enhancement. 0.005% of 220,000 active. HSV replication augmentation in cells, fold increase. maximum fold increase; in the data active means maximum fold increase above about 1.5; inconclusive means no clear call, values can overlap the other calls; tested in PC3 cells
Starred values were filed as active, the others as inactive.

How did CCc1nnc(NC(=O)CSc2nnc(C3CCCCC3)n2-c2cccc(Cl)c2)s1 do in these assays?
ABCB1 inh: 3; Furin inhibitor: 29*; NCF1 inh: -9; Arbovirus inh: 12; ABCG2 block: 38; HSV augment: inactive

How did Oc1ccc(-c2n[nH]c(=S)n2-c2ccc3c(c2)OCCO3)c(O)c1 do in these assays?
ABCB1 inh: 0; Furin inhibitor: -19; NCF1 inh: -3; Arbovirus inh: 33*; ABCG2 block: -7; HSV augment: inactive

How did CN1CCN(C(=S)c2cn(Cc3ccc(Br)cc3)c3ccccc23)CC1 do in these assays?
ABCB1 inh: 5; Furin inhibitor: -9; NCF1 inh: -9; Arbovirus inh: -9; ABCG2 block: 5; HSV augment: inactive

How did Cc1nc(NC(=O)c2ccc(-c3cc4ccccc4oc3=O)cc2)ccc1Br do in these assays?
ABCB1 inh: 0; Furin inhibitor: -19; NCF1 inh: 12; Arbovirus inh: -3; ABCG2 block: 6; HSV augment: inactive

Results for O=C(CSc1nnc(-c2ccc(C(F)(F)F)cn2)s1)c1ccc(Cl)cc1 ?
Furin inhibitor: -26; NCF1 inh: -127; HSV augment: inactive

What do the screens show for `CC(C)CC(NC(=O)CNC(=O)C1O[C@@H]2OC(C)(C)O[C@@H]2[C@H]2OC(C)(C)O[C@@H]12)C(=O)O` (stereo partly drawn)?
ABCB1 inh: 0; Furin inhibitor: -16; NCF1 inh: -7; Arbovirus inh: 1; ABCG2 block: 1; HSV augment: inactive

What do the screens show for `O=C1CN(C(=O)/C=C/c2ccc(Cl)cc2)c2ccccc2N1`?
ABCB1 inh: 1; Furin inhibitor: -20; NCF1 inh: -9; Arbovirus inh: 31*; ABCG2 block: 9; HSV augment: inactive

What do the screens show for `COc1cc(/C=C2\SC(=S)N(N(C)c3ccccc3)C2=O)ccc1O`?
Furin inhibitor: -11; NCF1 inh: -177; HSV augment: inconclusive

How did Cc1cc(C)c(NC(=S)NC(=O)c2ccc(-c3ccccc3)cc2)c(C)c1 do in these assays?
ABCB1 inh: 0; Furin inhibitor: -1; NCF1 inh: -11; Arbovirus inh: 30*; ABCG2 block: 3; HSV augment: inactive

How did CC1(C)c2[nH]c3ccccc3c2C[C@@H]2C(=O)N(c3ccc(F)cc3F)C(=O)N21 do in these assays?
HSV augment: inactive

Results for C=CCn1c(CNC(=O)c2cccs2)nnc1SCc1ccc(Cl)cc1Cl ?
ABCB1 inh: 1; Furin inhibitor: -12; NCF1 inh: -8; Arbovirus inh: 63*; ABCG2 block: 2; HSV augment: inactive

Results for O=C(CSc1nnc(C2COc3ccccc3O2)o1)NC1CCCCC1 (stereo not drawn) ?
ABCB1 inh: 0; Furin inhibitor: -27; NCF1 inh: -3; Arbovirus inh: 7; ABCG2 block: 0; HSV augment: inactive

How did COc1ccc(CCNC(=O)COc2ccc(-c3ccc(C#N)cc3)cc2)cc1 do in these assays?
ABCB1 inh: 0; Furin inhibitor: -14; NCF1 inh: 8; Arbovirus inh: 4; ABCG2 block: 10; HSV augment: inactive

What do the screens show for `Cc1ccc(O)c(-c2cc(C(=O)Nc3ccc(S(=O)(=O)N4CC(C)OC(C)C4)cc3)[nH]n2)c1` (stereo not drawn)?
ABCB1 inh: -1; Furin inhibitor: -15; NCF1 inh: -21; Arbovirus inh: 12; ABCG2 block: -2; HSV augment: inactive

Results for COc1cccc2cc(C(=O)NNC(=O)c3ccc(Br)cc3)c(=O)oc12 ?
ABCB1 inh: 1; Furin inhibitor: -23; NCF1 inh: 37*; Arbovirus inh: 5; ABCG2 block: 15; HSV augment: inactive

What do the screens show for `O=C(c1ccco1)N1CCN(C2CC(=O)N(c3ccc4c(c3)OCO4)C2=O)CC1` (stereo not drawn)?
ABCB1 inh: 0; Furin inhibitor: 31*; NCF1 inh: -12; Arbovirus inh: 2; ABCG2 block: 1; HSV augment: inactive

How did COc1ccc(Cl)cc1NC(=O)C1COc2ccccc2O1 (stereo not drawn) do in these assays?
ABCB1 inh: 0; Furin inhibitor: -13; NCF1 inh: -16; Arbovirus inh: 32*; ABCG2 block: 13; HSV augment: inactive

What do the screens show for `Oc1ccccc1CN1CCCN(Cc2ccccc2O)C1`?
ABCB1 inh: 0; Furin inhibitor: -23; NCF1 inh: -2; Arbovirus inh: 70*; ABCG2 block: 1; HSV augment: inactive

How did CN(C)Cc1c(O)c(Cl)cc2c3c(c(=O)oc12)CCCC3 do in these assays?
ABCB1 inh: 0; Furin inhibitor: -55; NCF1 inh: -1; Arbovirus inh: 32*; ABCG2 block: 0; HSV augment: inactive

Results for COc1ccc(OC)c(C2=NOC(C(=O)N3CCCc4ccccc43)C2)c1 (stereo not drawn) ?
ABCB1 inh: 1; Furin inhibitor: -23; NCF1 inh: 4; Arbovirus inh: 4; ABCG2 block: 3; HSV augment: inactive

Results for COC(=O)c1ccc(NC2(C#N)C(=O)Nc3ccccc32)cc1 (stereo not drawn) ?
ABCB1 inh: 0; Furin inhibitor: 31*; NCF1 inh: -8; Arbovirus inh: -14; ABCG2 block: 4; HSV augment: inactive

Results for Cc1cc2ncn(S(=O)(=O)N3CCOCC3)c2cc1C ?
ABCB1 inh: 0; Furin inhibitor: 27*; NCF1 inh: -5; Arbovirus inh: 0; ABCG2 block: 2; HSV augment: inactive

Results for CCOc1ccc(Nc2nc(Cl)nc(NCCO)n2)cc1 ?
ABCB1 inh: 0; Furin inhibitor: -16; NCF1 inh: -17; Arbovirus inh: -7; ABCG2 block: 15; HSV augment: inactive

What do the screens show for `COc1cccc(NC(=O)Nc2nnc(N3C(C)CCCC3C)s2)c1` (stereo not drawn)?
Furin inhibitor: -11; NCF1 inh: -12; HSV augment: inactive

What do the screens show for `CCc1ccc(NC(=O)Cc2c(C(=O)O)n(C)c3ccccc23)cc1`?
ABCB1 inh: 0; Furin inhibitor: -8; NCF1 inh: -10; Arbovirus inh: 16; ABCG2 block: 1; HSV augment: inactive

What do the screens show for `O=C1Nc2ccc(Br)cc2C1=Nc1cccnc1`?
Furin inhibitor: -33; NCF1 inh: -14; HSV augment: inactive

Results for COc1ccc([N+](=O)[O-])cc1NC(=O)c1cccs1 ?
ABCB1 inh: 2; Furin inhibitor: 0; NCF1 inh: 4; Arbovirus inh: 12; ABCG2 block: 36; HSV augment: inactive

What do the screens show for `CC1(C)CC(=O)C(C=Nc2cccnc2/N=C/C2=C(O)CC(C)(C)CC2=O)=C(O)C1`?
ABCB1 inh: 0; Furin inhibitor: 55*; NCF1 inh: -5; Arbovirus inh: -6; ABCG2 block: -1; HSV augment: inactive

Results for CCOc1ccc2nc(NC(=O)C3=NN(c4ccccc4)C(=O)CC3)sc2c1 ?
ABCB1 inh: 0; Furin inhibitor: -5; NCF1 inh: -27; Arbovirus inh: 52*; ABCG2 block: 2; HSV augment: inactive

What do the screens show for `CCOC(=O)CSc1nnc(NC(=O)c2cc([N+](=O)[O-])cc([N+](=O)[O-])c2)s1`?
ABCB1 inh: -1; Furin inhibitor: 10; NCF1 inh: 36*; Arbovirus inh: 9; ABCG2 block: -3; HSV augment: inactive

What do the screens show for `CCn1c(CNC(=O)c2cccs2)nnc1SCC(=O)Nc1cc(Cl)ccc1C`?
ABCB1 inh: 0; Furin inhibitor: -12; NCF1 inh: -12; Arbovirus inh: 3; ABCG2 block: 2; HSV augment: inactive
